Type in all cases: functional, cell-based
One assay has as its system KB. The assay can be described thus: Cytotoxicity against human KB cells by MTT assay. The procedure, abridged:
(§1)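 5-day MTT test on human tumor cells (KB epidermoid, HCT-8 ileocecal carcinoma, A2780 epithelial); cell-generated MTT-formazan solubilized in dimethyl sulfoxide and read as a measure of cell growth.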
In general terms: Formazan colour is commonly taken as a measure of viable cells.

The nature of assay [1]: Cytotoxicity against HCT cells by MTT assay. The conditions noted are these: Homo sapiens. The gist of the method:
as §1

A further assay deals with A2780. The experiment in a line: Cytotoxicity against human A2780 cells by MTT assay. The gist of the method: as §1

Each structure is given as a SMILES string. In brackets after ≈: the same amount, converted by molar mass.

With `CCCCCCCCCC[C@@H](O)[C@H]1CC[C@H]([C@H](O)CCCCCC(O)CCCCCCCCCCC2=C[C@H](C)OC2=O)O1` (some centres not stated) [CALAMISTRIN C], the IC50 – broadly, the concentration that inhibits the measured activity by half – turned out to be 0.0605 µg/mL (≈ 0.0994 µM) in the assay with KB, 0.00473 µg/mL (≈ 0.00777 µM) in assay [1] and 0.00315 µg/mL (≈ 0.00517 µM) in the assay with A2780.
`CCCCCCCCCC[C@H](O)[C@H]1CC[C@H]([C@H](O)CCCCCC(O)CCCCCCCCCCC2=C[C@H](C)OC2=O)O1` (some centres not stated) [CALAMISTRIN D]: the IC50 stood at 0.0273 µg/mL (≈ 0.0448 µM) with KB, 0.0732 µg/mL (≈ 0.12 µM) in assay [1] and 0.431 µg/mL (≈ 0.708 µM) in the assay with A2780.
Regarding `CCCCCCCC[C@H](O)[C@H]1CC[C@H]([C@H]2CC[C@H]([C@H](O)CCCCCCCCCCCC(O)CCC3=C[C@H](C)OC3=O)O2)O1` (some centres not stated) [CALAMISTRIN F], the IC50 in the assay with KB is 0.051 µg/mL (≈ 0.0819 µM); in assay [1], 0.00227 µg/mL (≈ 0.00364 µM); in the assay on A2780, 0.0366 µg/mL (≈ 0.0588 µM).
As to `CCCCCCCC[C@@H](O)[C@H]1CC[C@H]([C@H]2CC[C@H]([C@H](O)CCCCCCCCCCC[C@@H](O)CCC3=C[C@H](C)OC3=O)O2)O1` [CALAMISTRIN G], the concentration for half-maximal inhibition (IC50) came to 0.02 µg/mL (≈ 0.0321 µM) with KB, 0.00331 µg/mL (≈ 0.00531 µM) in assay [1] and 0.00197 µg/mL (≈ 0.00316 µM) with A2780.

For the origin of these results see ChEMBL document CHEMBL1155577, “New annonaceous acetogenins from the roots of Uvaria calamistrata” (J Nat Prod, 2000).
